Measured values taken from ChEMBL document CHEMBL1153877, “Lowering of 5-nitroimidazole's mutagenicity: towards optimal antiparasitic pharmacophore” (Eur J Med Chem, 2009).

Tests used:
[1] = system: Salmonella typhimurium; test: Induction of mutagenicity in Salmonella Typhimurium YG1042 assessed as number of revertant per nmol after 48 hrs; assay type: toxicity, organism-based; conditions: salmonella enterica subsp. enterica serovar typhimurium
In short: (§1)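 YG1042, a TA100 derivative, grown overnight in Nutrient Broth No. 2 with ampicillin and kanamycin. Bacteria preincubated 60 min at 37 °C with shaking with compound in DMSO and 0.1 mL PBS (0.15 M, pH 7.4). Top agar containing histidine/biotin added, then plated on Vogel-Bonner agar. Revertants counted after 48 h. Four doses in triplicate plates; solvent control in quadruplicate. Mutagenic power given as revertants per amount of compound.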

[2] = system: Salmonella typhimurium; test: Induction of mutagenicity in Salmonella Typhimurium TA100 assessed as number of revertant per ug after 48 hrs; assay type: toxicity, organism-based; conditions: salmonella enterica subsp. enterica serovar typhimurium
In short: (§2)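 TA100 grown overnight in Nutrient Broth No. 2 with ampicillin. Bacteria preincubated 60 min at 37 °C with shaking with compound in DMSO and 0.1 mL PBS (0.15 M, pH 7.4). Top agar containing histidine/biotin added, then plated on Vogel-Bonner agar. Revertants counted after 48 h. Four consecutive doses in triplicate plates; solvent control in quadruplicate. Mutagenic power given as revertants per amount of compound.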

[3] = system: Salmonella typhimurium; test: Induction of mutagenicity in Salmonella Typhimurium YG1042 assessed as number of revertant per nmol after 48 hrs relative to metranidazole; assay type: toxicity, organism-based; conditions: salmonella enterica subsp. enterica serovar typhimurium
[4] = system: Salmonella typhimurium; test: Induction of mutagenicity in Salmonella Typhimurium TA100 assessed as number of revertant per nmol after 48 hrs relative to metranidazole; assay type: toxicity, organism-based; conditions: salmonella enterica subsp. enterica serovar typhimurium
[5] = system: Salmonella typhimurium; test: Induction of mutagenicity in Salmonella Typhimurium YG1042 assessed as number of revertant per ug after 48 hrs; assay type: toxicity, organism-based; conditions: salmonella enterica subsp. enterica serovar typhimurium; in short: as §1
[6] = system: Salmonella typhimurium; test: Induction of mutagenicity in Salmonella Typhimurium TA100 assessed as number of revertant per nmol after 48 hrs; assay type: toxicity, organism-based; conditions: salmonella enterica subsp. enterica serovar typhimurium; in short: as §2
[7] = system: THP-1; test: Cytotoxicity against human THP1 cells after 72 hrs by propidium iodide-based flow cytometry; assay type: cell-based; conditions: THP-1, 72 h
In short: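 THP1 monocytes kept in RPMI with 10% foetal calf serum, 25 mM HEPES, 25 mM NaHCO₃ and 1% L-glutamine/penicillin-streptomycin at 37 °C, 6% CO₂. Cells at 10⁵ cells/mL exposed for 72 h to various concentrations from DMSO stocks. Drug-free and 0.5% DMSO final controls run alongside. Living cells counted by propidium iodide flow cytometry.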

[8] = system: Trichomonas vaginalis; test: Antitrichomonas activity against Trichomonas vaginalis TVR87 after 48 hrs by trypan blue staining; assay type: functional, organism-based; conditions: TVR87, 48 h
In short: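 T. vaginalis TVR87 trophozoites grown in TM 161 medium with 10% heat-inactivated horse serum, used one day after subculture in log phase. Assay at 5 × 10³ trophozoites/mL, triplicate cultures, incubated anaerobically at 37 °C for 48 h with a range of compound concentrations from DMSO stocks. DMSO 0.1% final served as negative control. Viable cells counted by trypan blue.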

[9] = system: Salmonella typhimurium; test: Ratio of number of revertant per nmol of drug for Salmonella Typhimurium YG1042 to number of revertant per nmol of drug for Salmonella Typhimurium TA100; assay type: toxicity, organism-based; conditions: salmonella enterica subsp. enterica serovar typhimurium
[10] = Specificity index, ratio of IC50 for human THP1 cells to IC50 for Trichomonas vaginalis TVR87; design: species or system THP-1
In short: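 Specificity index = IC50 against THP1 cells (72 h, propidium iodide flow cytometry) divided by IC50 against T. vaginalis (48 h, trypan blue).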

| SMILES | Activity [1] | Activity [2] | Activity [3] | Activity [4] | Activity [5] | Activity [6] | IC50 [7] [µM] | IC50 [8] [µM] | Ratio [9] | Ratio IC50 [10] |
| --- | --- | --- | --- | --- | --- | --- | --- | --- | --- | --- |
| Cc1ncc([N+](=O)[O-])n1C [DIMETRIDAZOLE] | 222.71 | 153.8 | 2.64 | 2.6 | 1578.04 | 21.71 | > 1770 | 0.708 | 10.3 | >2501 |
| Cc1nc(CS(=O)(=O)c2ccc(Br)cc2)c([N+](=O)[O-])n1CC(C)O (stereo not given) | 1.29 | 3.36 | 0.02 | 0.17 | 3.08 | 1.41 | 126 | 0.418 | 0.9 | 301 |
| Cn1cnc(CS(=O)(=O)c2ccccc2)c1[N+](=O)[O-] | 49.69 | 50.91 | 0.59 | 1.71 | 176.64 | 14.32 | > 888 | 0.199 | 3.5 | >4460 |
| Cc1nc(CS(=O)(=O)c2ccc(F)cc2)c([N+](=O)[O-])n1CCO | 3.46 | 1.91 | 0.04 | 0.08 | 10.09 | 0.66 | > 728 | 1.75 | 5.3 | >416 |
| Cc1nc(CS(=O)(=O)c2ccc(Cl)cc2)c([N+](=O)[O-])n1CCO | 5.3 | 6.22 | 0.06 | 0.27 | 14.73 | 2.24 | 578 | 0.044 | 2.4 | 13136 |
| Cn1cnc(CS(=O)(=O)c2ccc(Br)cc2)c1[N+](=O)[O-] | 59.22 | 41.41 | 0.7 | 1.78 | 164.42 | 14.92 | > 694 | 0.394 | 4 | >1761 |
| Cc1nc(CS(=O)(=O)c2ccccc2)c([N+](=O)[O-])n1C | 21.91 | 27.91 | 0.26 | 0.99 | 74.18 | 8.24 | > 846 | 0.24 | 2.7 | >3525 |
| Cn1cnc(CS(=O)(=O)c2ccc(Cl)cc2)c1[N+](=O)[O-] | 52.85 | 139.44 | 0.63 | 5.27 | 167.38 | 44.03 | 174 | 0.158 | 1.2 | 1101 |
| Cc1ncc([N+](=O)[O-])n1CC(C)O (stereo not given) [SECNIDAZOLE] | 23.78 | 25.74 | 0.28 | 0.57 | 128.44 | 4.77 | > 1350 | 0.81 | 5 | >1666 |
| Cc1nc(CS(=O)(=O)c2ccc(Cl)cc2)c([N+](=O)[O-])n1C | 8.31 | 7.15 | 0.1 | 0.28 | 25.21 | 2.36 | 68 | 0.918 | 3.5 | 74 |
| Cc1nc(CS(=O)(=O)c2ccc(Br)cc2)c([N+](=O)[O-])n1C | 12.32 | 17.61 | 0.15 | 0.79 | 32.91 | 6.59 | 326 | 0.66 | 1.9 | 493 |
| Cc1nc(CS(=O)(=O)c2ccccc2)c([N+](=O)[O-])n1CC(C)O (stereo not given) | 3.65 | 2.58 | 0.04 | 0.1 | 10.76 | 0.88 | 418 | 0.615 | 4.2 | 679 |
| Cc1nc(CS(=O)(=O)c2ccc(Cl)cc2)c([N+](=O)[O-])n1CC(C)O (stereo not given) | 1.39 | 2.18 | 0.02 | 0.1 | 3.72 | 0.81 | > 668 | 0.732 | 1.7 | >912 |
| Cc1ccc(S(=O)(=O)Cc2nc(C)n(CC(C)O)c2[N+](=O)[O-])cc1 (stereo not given) | 2.39 | 2.07 | 0.03 | 0.09 | 6.76 | 0.73 | > 707 | 0.124 | 3.3 | >5701 |
| Cn1cnc(CS(=O)(=O)c2ccc(F)cc2)c1[N+](=O)[O-] | 47.09 | 35.17 | 0.56 | 1.26 | 157.34 | 10.53 | > 835 | 0.334 | 4.5 | >2500 |
| Cc1nc(CS(=O)(=O)c2ccc(F)cc2)c([N+](=O)[O-])n1CC(C)O (stereo not given) | – | – | – | – | – | – | > 699 | 2.38 | – | >293 |
| Cn1cncc1[N+](=O)[O-] | 197.14 | 121.79 | 2.34 | 1.85 | 1551.06 | 15.48 | > 1970 | 0.629 | 12.7 | >3125 |
| Cc1ccc(S(=O)(=O)Cc2ncn(C)c2[N+](=O)[O-])cc1 | 54.74 | 69.71 | 0.65 | 2.46 | 185.37 | 20.59 | > 846 | 0.155 | 2.7 | >5458 |
| Cc1nc(CS(=O)(=O)c2ccc(Br)cc2)c([N+](=O)[O-])n1CCO | 3.73 | 2.73 | 0.04 | 0.13 | 9.123 | 1.1 | 124 | 1.64 | 3.4 | 75 |
| Cc1ccc(S(=O)(=O)Cc2nc(C)n(CCO)c2[N+](=O)[O-])cc1 | 2.08 | 4.62 | 0.02 | 0.19 | 6.14 | 1.57 | 59 | 0.067 | 1.3 | 880 |
| Cc1nc(CS(=O)(=O)c2ccc(F)cc2)c([N+](=O)[O-])n1C | 7.6 | 4.72 | 0.09 | 0.18 | 24.26 | 1.48 | > 797 | 2.55 | 5.1 | >312 |
| Cc1ncc([N+](=O)[O-])n1CCO [METRONIDAZOLE] | – | – | – | – | – | – | > 1460 | 2.75 | – | – |
| Cc1ccc(S(=O)(=O)Cc2nc(C)n(C)c2[N+](=O)[O-])cc1 | 17 | 15.03 | 0.2 | 0.56 | 54.97 | 4.65 | 242 | 0.355 | 3.7 | 684 |
| Cc1nc(CS(=O)(=O)c2ccccc2)c([N+](=O)[O-])n1CCO | 2.72 | 1.72 | 0.03 | 0.07 | 8.36 | 0.56 | > 768 | 1.54 | 4.9 | >500 |
